Key:
Format in all cases: functional
[1] = Growth inhibition of human COLO205 cells after 48 hrs by sulforhodamine B assay; details: COLO 205, 48 h
Summary of the method: (§1)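 NCI-60 panel screen by SRB assay (Rubinstein method). Percentage growth taken from optical density of SRB colour, read before and 48 hrs after exposure to compound or vehicle control. All analogues first screened at 10^-5 M. Analogues giving 60% growth inhibition at that level in at least eight lines then went to a five-concentration dose-response study.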

[2] = Growth inhibition of human RPMI8226 cells after 48 hrs by sulforhodamine B assay; details: RPMI-8226, 48 h; summary of the method: as §1
[3] = Growth inhibition of human PC3 cells after 48 hrs by sulforhodamine B assay; details: PC-3, 48 h; summary of the method: as §1
[4] = Growth inhibition of human DU145 cells after 48 hrs by sulforhodamine B assay; details: DU-145, 48 h; summary of the method: as §1
[5] = system: U-251; assay: Growth inhibition of human U251 cells after 48 hrs by sulforhodamine B assay; details: U-251, 48 h; summary of the method: as §1
[6] = system: A498; assay: Growth inhibition of human A498 cells after 48 hrs by sulforhodamine B assay; details: A498, 48 h
Summary of the method: (§2)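 NCI-60 sulforhodamine B screen. Compounds were first tested at a single dose of 10⁻⁵ M; hits, defined as ≥60% growth inhibition in at least eight lines, went on to a five-concentration dose–response. SRB optical density was read before and 48 h after exposure to compound or vehicle. Percentage growth was calculated from OD.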

[7] = system: MDA-MB-468; assay: Growth inhibition of human MDA-MB-468 cells after 48 hrs by sulforhodamine B assay; details: MDA-MB-468, 48 h; summary of the method: as §1
[8] = system: NCI-H23; assay: Growth inhibition of human NCI-H23 cells after 48 hrs by sulforhodamine B assay; details: NCI-H23, 48 h; summary of the method: as §1
[9] = system: MDA-MB-435; assay: Growth inhibition of human MDA-MB-435 cells after 48 hrs by sulforhodamine B assay; details: MDA-MB-435, 48 h; summary of the method: as §2
[10] = Growth inhibition of human IGROV1 cells after 48 hrs by sulforhodamine B assay; details: IGROV-1, 48 h; summary of the method: as §1
[11] = system: CAKI-1; assay: Growth inhibition of human CAKI-1 cells after 48 hrs by sulforhodamine B assay; details: CAKI-1, 48 h; summary of the method: as §1
[12] = Growth inhibition of human SKOV3 cells after 48 hrs by sulforhodamine B assay; details: SK-OV-3, 48 h; summary of the method: as §1
[13] = system: A549; assay: Growth inhibition of human A549/ATCC cells after 48 hrs by sulforhodamine B assay; details: A549, 48 h; summary of the method: as §1
[14] = system: CCRF-CEM; assay: Growth inhibition of human CCRF-CEM cells after 48 hrs by sulforhodamine B assay; summary of the method: as §1
[15] = Growth inhibition of human HCC2998 cells after 48 hrs by sulforhodamine B assay; details: HCC 2998, 48 h; summary of the method: as §1
[16] = system: SK-MEL-2; assay: Growth inhibition of human SK-MEL-2 cells after 48 hrs by sulforhodamine B assay; details: SK-MEL-2, 48 h; summary of the method: as §1
[17] = system: MCF7; assay: Growth inhibition of human MCF7 cells after 48 hrs by sulforhodamine B assay; details: MCF7, 48 h; summary of the method: as §1
[18] = system: KM12; assay: Growth inhibition of human KM12 cells after 48 hrs by sulforhodamine B assay; details: KM12, 48 h; summary of the method: as §1
[19] = Growth inhibition of human HCT15 cells after 48 hrs by sulforhodamine B assay; details: HCT-15, 48 h; summary of the method: as §1
[20] = system: NCI-H460; assay: Growth inhibition of human NCI-H460 cells after 48 hrs by sulforhodamine B assay; details: NCI-H460, 48 h; summary of the method: as §1
[21] = system: MDA-MB-231; assay: Growth inhibition of human MDA-MB-231 cells after 48 hrs by sulforhodamine B assay; details: MDA-MB-231, 48 h; summary of the method: as §1
[22] = Growth inhibition of human SW620 cells after 48 hrs by sulforhodamine B assay; details: SW-620, 48 h; summary of the method: as §1
[23] = Growth inhibition of human UO31 cells after 48 hrs by sulforhodamine B assay; details: UO-31, 48 h; summary of the method: as §1
[24] = Growth inhibition of human HOP92 cells after 48 hrs by sulforhodamine B assay; details: HOP-92, 48 h; summary of the method: as §1
[25] = Growth inhibition of human SF268 cells after 48 hrs by sulforhodamine B assay; details: SF-268, 48 h; summary of the method: as §1
[26] = Growth inhibition of human NCI-ADR-RES cells after 48 hrs by sulforhodamine B assay; summary of the method: as §1
[27] = system: HT-29; assay: Growth inhibition of human HT-29 cells after 48 hrs by sulforhodamine B assay; details: HT-29, 48 h; summary of the method: as §1
[28] = system: SR; assay: Growth inhibition of human SR cells after 48 hrs by sulforhodamine B assay; summary of the method: as §1
[29] = Growth inhibition of human HOP62 cells after 48 hrs by sulforhodamine B assay; details: HOP-62, 48 h; summary of the method: as §1
[30] = Growth inhibition of human HCT116 cells after 48 hrs by sulforhodamine B assay; details: HCT-116, 48 h; summary of the method: as §1
[31] = Growth inhibition of human OVCAR3 cells after 48 hrs by sulforhodamine B assay; details: OVCAR-3, 48 h; summary of the method: as §2
[32] = Growth inhibition of human LOXIMVI cells after 48 hrs by sulforhodamine B assay; details: LOX IMVI; summary of the method: as §1
[33] = system: ACHN; assay: Growth inhibition of human ACHN cells after 48 hrs by sulforhodamine B assay; summary of the method: as §1
[34] = Growth inhibition of human SNB75 cells after 48 hrs by sulforhodamine B assay; details: SNB-75, 48 h; summary of the method: as §1
[35] = system: K562; assay: Growth inhibition of human K562 cells after 48 hrs by sulforhodamine B assay; details: K562, 48 h; summary of the method: as §1
[36] = Growth inhibition of human HL-60(TB) cells after 48 hrs by sulforhodamine B assay; details: HL-60, 48 h; summary of the method: as §1
[37] = Growth inhibition of human SF295 cells after 48 hrs by sulforhodamine B assay; details: SF-295, 48 h; summary of the method: as §1
[38] = read-out: LD50 (the source's name)

COc1ccc(-c2nn[nH]c2-c2cc(OC)c(OC)c(OC)c2)cc1
24 nM: GI50 [15]
> 100000 nM: CC50 [1, 38] | CC50 [2, 38] | CC50 [3, 38] | CC50 [4, 38] | CC50 [5, 38] | LC50 (50% net cell kill) ([6]; read-out: LD50) | CC50 [7, 38] | LC50 (concentration giving 50% cell kill) ([8]; read-out: LD50) | LC50 (concentration killing 50% of cells) ([9]; read-out: LD50) | CC50 [10, 38] | CC50 [11, 38] | LC50 (concentration killing 50% of cells) ([12]; read-out: LD50) | CC50 [13, 38] | LC50 (concentration killing 50% of cells) ([14]; read-out: LD50) | CC50 [15, 38] | CC50 [16, 38] | CC50 [17, 38] | LC50 (concentration killing 50% of cells) ([18]; read-out: LD50) | CC50 [19, 38] | CC50 [20, 38] | CC50 [21, 38] | LC50 (concentration killing 50% of cells) ([23]; read-out: LD50) | CC50 [24, 38] | CC50 [25, 38] | CC50 [26, 38] | LC50 (concentration killing 50% of cells) ([27]; read-out: LD50) | LC50 (concentration giving 50% net cell kill) ([28]; read-out: LD50) | LC50 (concentration killing 50% of cells) ([29]; read-out: LD50) | CC50 [30, 38] | LC50 (concentration giving 50% net cell kill) ([31]; read-out: LD50) | CC50 [32, 38] | CC50 [33, 38] | CC50 [34, 38] | CC50 [35, 38] | CC50 [36, 38] | CC50 [37, 38]
> 100 µM: LD50 (concentration killing 50% of cells) [22]
< 10 nM: GI50 [2] | GI50 [3] | GI50 [4] | GI50 [5] | GI50 [6] | TGI [6] | GI50 [7] | GI50 [8] | GI50 [9] | TGI [9] | GI50 [10] | GI50 [11] | GI50 [12] | GI50 [13] | GI50 [14] | GI50 [16] | GI50 [17] | GI50 [18] | GI50 [19] | GI50 [20] | GI50 [21] | GI50 [22] | GI50 [23] | GI50 [24] | GI50 [25] | GI50 [26] | GI50 [27] | GI50 [28] | GI50 [29] | GI50 [30] | GI50 [31] | TGI [31] | GI50 [32] | GI50 [33] | GI50 [34] | GI50 [35] | GI50 [36] | GI50 [37]
29 nM: GI50 [1]
